Results on three compounds are retold here after ChEMBL document CHEMBL1127319, “CNAD: a potent and specific inhibitor of alcohol dehydrogenase” (J Med Chem, 1994).

Test [1] addresses Glutamate dehydrogenase 1, mitochondrial (Bos taurus, UniProt P00366). The experiment in a line: Inhibition constant against mammalian glutamate dehydrogenase (GDH). Put shortly:
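Bovine liver GDH in 0.1 M sodium phosphate, pH 7.0, with 10 μM EDTA. NAD is the variable substrate. Rates are followed as the increase in A340 from NADH formation (ε 6.22 mM-1 cm-1). Ki is taken from Lineweaver-Burk plots by linear regression. At least duplicate runs.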

A short description of test [2]: Apparent inhibition constant against mammalian malate dehydrogenase (MDH). Put shortly: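 LDH and MDH: 0.05 M Tris-HCl, pH 9.0. NAD is the variable substrate. Rates come from the rise in A340 as NADH forms (ε 6.22 mM-1 cm-1). Ki is estimated from Lineweaver-Burk plots by linear regression of slope and intercept. Assays run at least in duplicate.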

SMILES strings stand for the structures.

Chain of Glutamate dehydrogenase 1, mitochondrial (P00366 whole entry): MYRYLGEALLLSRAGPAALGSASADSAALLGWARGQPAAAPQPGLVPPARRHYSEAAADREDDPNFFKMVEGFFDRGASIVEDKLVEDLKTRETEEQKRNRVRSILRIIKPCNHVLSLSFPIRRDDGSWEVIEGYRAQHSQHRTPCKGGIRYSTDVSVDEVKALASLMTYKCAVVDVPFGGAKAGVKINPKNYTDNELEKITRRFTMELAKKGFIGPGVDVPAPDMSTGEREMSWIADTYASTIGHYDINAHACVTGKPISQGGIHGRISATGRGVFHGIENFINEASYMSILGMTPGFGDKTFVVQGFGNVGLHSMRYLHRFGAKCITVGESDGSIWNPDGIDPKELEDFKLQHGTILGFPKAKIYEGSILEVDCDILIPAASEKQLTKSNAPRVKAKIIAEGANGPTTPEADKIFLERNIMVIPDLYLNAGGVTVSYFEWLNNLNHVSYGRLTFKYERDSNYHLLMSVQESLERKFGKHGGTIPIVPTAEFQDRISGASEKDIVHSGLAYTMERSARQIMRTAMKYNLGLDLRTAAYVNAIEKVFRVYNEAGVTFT

As to `NC(=O)C1=CN(C2OC(COP(=O)(O)OP(=O)(O)OC[C@H]3O[C@@H](n4cnc5c(N)ncnc54)[C@H](O)[C@@H]3O)[C@H](O)[C@@H]2O)C=CC1` (stereo partly drawn), in test [1], the Ki was determined as 3.4 µM. For the compound `NC(=O)c1cncc([C@@H]2O[C@H](COP(=O)(O)OP(=O)(O)OC[C@H]3O[C@@H](n4cnc5c(N)ncnc54)[C@H](O)[C@@H]3O)[C@@H](O)[C@H]2O)c1`, the Ki in test [2] amounted to 410 µM. Regarding `NC(=O)c1cccc([C@@H]2O[C@H](COP(=O)(O)OP(=O)(O)OC[C@H]3O[C@@H](n4cnc5c(N)ncnc54)[C@H](O)[C@@H]3O)[C@@H](O)[C@H]2O)n1`, in test [1], the Ki was 50 µM.
